Publication PMC4502975 (Angewandte Chemie (International Ed. in English), 2014)
Entries after “also recorded” stand apart in the source; their conditions may differ. Values belong to the molecule of their own block, whether it stands above or below them.

What was measured:
[1] = Buffer stability in AC assay buffer pH 4.5 by LC-MS; format: physicochemical
human AC [2] = biological target: T1, human AC (Homo sapiens, UniProt Q13510); experiment: Kinetic analysis of the AC reaction; format: biochemical; conditions: mean of two independent experiments
T1 sequence (Q13510 22-395): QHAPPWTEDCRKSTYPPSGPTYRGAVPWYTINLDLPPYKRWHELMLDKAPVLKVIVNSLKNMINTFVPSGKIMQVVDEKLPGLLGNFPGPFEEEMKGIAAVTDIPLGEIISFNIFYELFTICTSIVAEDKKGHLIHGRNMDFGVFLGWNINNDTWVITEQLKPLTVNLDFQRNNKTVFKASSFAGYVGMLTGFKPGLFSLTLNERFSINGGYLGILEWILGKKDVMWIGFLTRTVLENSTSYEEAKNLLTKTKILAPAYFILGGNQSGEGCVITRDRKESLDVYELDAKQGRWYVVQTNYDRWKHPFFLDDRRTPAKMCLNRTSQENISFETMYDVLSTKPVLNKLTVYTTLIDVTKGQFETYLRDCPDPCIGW
Summary of the method: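 Kinetic analysis of the fluorescence-based AC reaction run with vehicle (1% DMSO) or test compound at 20 or 50 nm, n=6 each. Vmax given in relative fluorescence units; KM derived for each condition. Values are the mean of two independent experiments.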

[3] = biological target: T2, purified recombinant human AC (Homo sapiens, UniProt Q13510); experiment: LC-MS study of covalent adduct with AC; format: binding; conditions: 1:10 protein:compound, 1 h, 37 °C, pH 4.5
T2 sequence (Q13510 143-395 limits assumed): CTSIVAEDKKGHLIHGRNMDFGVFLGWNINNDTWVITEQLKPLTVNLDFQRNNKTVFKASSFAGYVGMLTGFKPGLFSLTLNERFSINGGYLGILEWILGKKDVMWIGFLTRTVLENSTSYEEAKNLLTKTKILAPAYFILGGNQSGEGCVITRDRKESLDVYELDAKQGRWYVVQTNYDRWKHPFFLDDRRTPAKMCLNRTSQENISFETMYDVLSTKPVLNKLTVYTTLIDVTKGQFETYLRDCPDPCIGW
T2 sequence (Q13510 22-142 limits assumed): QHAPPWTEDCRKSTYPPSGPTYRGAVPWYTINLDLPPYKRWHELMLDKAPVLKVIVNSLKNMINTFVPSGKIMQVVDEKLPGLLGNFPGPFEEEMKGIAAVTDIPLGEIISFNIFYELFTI

human AC [4] = biological target: T1, human AC; experiment: Acid ceramidase; format: biochemical; conditions: for IC50 [nM] ±S.E.M on human AC: means of at least three determinations
[5] = Chemical stability in [D6]DMSO; format: physicochemical
rat AC = conditions: read-out: IC50 for rat AC; cited from earlier work

half-life at 10 µM [1]: 2.1 ± 0.05 h
Vmax (human AC [2]; 9 a 20 nM): 7808 RFU
Vmax (human AC [2]; 9 a 50 nM): 3889 RFU
Compound: O=C(NCCCCc1ccccc1)n1c(=O)oc2ccccc21 [9 a, 2-oxo-N-(4-phenylbutyl)-1,3-benzoxazole-3-carboxamide]
covalent binding to AC (LC-MS, tryptic peptide CTSIVAEDK) [3]: covalently binds to the catalytic cysteine, Cys-143

IC50 [nM] ±S.E.M on human AC (human AC [4]): not stable
chemical stability in [D6]DMSO [5]: limited chemical stability
Compound: O=c1oc2ccccc2n1C(=S)NCCCCc1ccccc1 [9 b]

Compound: CN(CCCCc1ccccc1)C(=O)n1c(=O)oc2ccccc21 [9 c]
IC50 [nM] ±S.E.M on human AC (human AC [4]): no inhibitory activity; also recorded: no inhibition

Compound: O=C(OCCCCc1ccccc1)n1c(=O)oc2ccccc21 [9 d]
IC50 [nM] ±S.E.M on human AC (human AC [4]): no inhibitory activity; also recorded: no inhibition

Compound: O=C(CCCCCc1ccccc1)n1c(=O)oc2ccccc21 [9 e]
IC50 [nM] ±S.E.M on human AC (human AC [4]): Loss of activity; also recorded: no inhibition

half-life at 10 µM [1]: 4.9 ± 0.5 h
potency relative to 9 a (human AC [4]; human AC): two-fold increase in potency
Compound: O=C(NCCCCc1ccccc1)n1c(=O)oc2cc(Br)ccc21 [16 a]

Compound: CCCCCCNC(=O)n1cc(F)c(=O)[nH]c1=O [carmofur, 5-fluoro-N-hexyl-2,4-dioxo-pyrimidine-1-carboxamide]
IC50 (rat AC): 29 nM

inhibition of AC in vitro (human AC [4]; at 10 μM): did not inhibit
Compound: O=c1[nH]c2ccc(-c3ccc(F)cc3)cc2o1 [compound 19]
